Among the data in ChEMBL document CHEMBL4680135, “Design, synthesis and biological evaluation of indole-2-carboxylic acid derivatives as IDO1/TDO dual inhibitors” (Eur J Med Chem, 2020) are IC50 values, retold here.

pIC50: −log10 of the molar value.

In assay [1] the target is Indoleamine 2,3-dioxygenase 1 (Homo sapiens, UniProt P14902). Description: Inhibition of recombinant human IDO1 assessed as reduction in kynurenine formation using L-tryptophan as substrate incubated for 45 mins by microplate reader assay.
Assay [2] concerns the target Tryptophan 2,3-dioxygenase (Homo sapiens, UniProt P48775). Description: Inhibition of recombinant human TDO assessed as reduction in kynurenine formation using L-tryptophan as substrate incubated for 45 mins by microplate reader assay. The gist of the method: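 Purified recombinant human TDO (0.05 μM) in 100 mM potassium phosphate pH 6.5 with 40 mM neutralized ascorbate, 200 μg/mL catalase, 20 μM methylene blue, L-Trp substrate and compound; 37 °C, 45 min. Stopped with 30% TCA, 65 °C 15 min, then 2% p-dimethylaminobenzaldehyde in acetic acid; absorbance 490 nm; IC50 by curve fitting.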

Sequence of Tryptophan 2,3-dioxygenase (P48775 whole entry): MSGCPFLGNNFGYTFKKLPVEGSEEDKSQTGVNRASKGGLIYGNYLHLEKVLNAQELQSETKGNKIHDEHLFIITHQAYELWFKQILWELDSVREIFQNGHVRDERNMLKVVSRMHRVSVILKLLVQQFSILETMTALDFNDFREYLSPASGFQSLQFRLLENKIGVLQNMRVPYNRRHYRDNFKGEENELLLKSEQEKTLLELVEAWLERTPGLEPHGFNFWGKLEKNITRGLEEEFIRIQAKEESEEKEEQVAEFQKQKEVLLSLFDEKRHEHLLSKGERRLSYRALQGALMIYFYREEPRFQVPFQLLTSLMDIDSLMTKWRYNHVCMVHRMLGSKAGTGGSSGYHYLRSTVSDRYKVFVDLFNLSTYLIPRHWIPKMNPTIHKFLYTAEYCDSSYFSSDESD
Sequence of Indoleamine 2,3-dioxygenase 1 (P14902 whole entry): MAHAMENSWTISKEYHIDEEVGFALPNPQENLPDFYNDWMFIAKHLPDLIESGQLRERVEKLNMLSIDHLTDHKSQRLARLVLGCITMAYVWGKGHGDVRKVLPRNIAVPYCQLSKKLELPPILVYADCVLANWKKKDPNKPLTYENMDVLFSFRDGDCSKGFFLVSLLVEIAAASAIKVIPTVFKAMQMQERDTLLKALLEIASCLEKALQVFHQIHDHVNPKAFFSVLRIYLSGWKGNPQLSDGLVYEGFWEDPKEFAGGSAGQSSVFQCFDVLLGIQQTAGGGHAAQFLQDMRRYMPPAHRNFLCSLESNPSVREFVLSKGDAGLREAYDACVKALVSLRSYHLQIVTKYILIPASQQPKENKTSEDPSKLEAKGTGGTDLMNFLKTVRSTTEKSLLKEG

`OCc1cc2c(Nc3ccc(F)c(Cl)c3)ccc(F)c2[nH]1`: the pIC50 in assay [1] was less than 4.00.
In the case of `O=C(O)c1cc2c(Nc3ccc(F)c(Cl)c3)ccc(F)c2[nH]1`, the pIC50 is 4.39 in assay [1] and 4.00 in assay [2].
On to `COc1cc(Nc2ccc(F)c(Cl)c2)c2cc(C(=O)O)[nH]c2c1`, for which the pIC50 in assay [1] is less than 4.00.
Still for that read-out and setting: then `N#Cc1ccc(Nc2ccc(F)c(Cl)c2)c2cc(C(=O)O)[nH]c12`, with less than 4.00; and `Cn1c(C(=O)O)cc2c(Nc3ccc(F)c(Cl)c3)ccc(F)c21`, with less than 4.00.
With `N#Cc1cc(Nc2ccc(F)c3[nH]c(C(=O)O)cc23)ccc1F`, the pIC50 in assay [1] was less than 4.00.
Regarding `CCCOc1cc(Nc2cc(NC(C)=O)cc3[nH]c(C(=O)O)cc23)ccc1F`, the values for the pIC50 in assay [1] and in assay [2] were 5.83 and 5.35, respectively.
For the compound `COc1cc(Cl)cc(Nc2ccc(F)c3[nH]c(C(=O)O)cc23)c1`, the pIC50 in assay [1] is less than 4.00.
As for `O=C(O)c1cc2c(Nc3ccc(F)c4[nH]c(C(=O)O)cc34)ccc(F)c2[nH]1`, the pIC50 in assay [1] was 5.57; in assay [2], 5.46.
Regarding `O=C(O)c1cc2c(C(=O)Nc3ccc(F)c(Cl)c3)ccc(F)c2[nH]1`, the pIC50 in assay [1] was less than 4.00.
On to `CC(=O)Nc1cc(Nc2ccc(F)c(F)c2)c2cc(C(=O)O)[nH]c2c1`, for which the pIC50 in assay [1] is 5.93; in assay [2], 5.81.
Regarding `CC(=O)Nc1cc(Nc2ccc(F)c(C3CC3)c2)c2cc(C(=O)O)[nH]c2c1`, the pIC50 in assay [1] is 5.53; in assay [2], 5.26.
Turning to `NC(=O)c1cc2c(Nc3ccc(F)c(Cl)c3)ccc(F)c2[nH]1`, the pIC50 in assay [1] is less than 4.00.
With `O=C(O)c1cc2c(Nc3cc(Br)ccc3F)ccc(F)c2[nH]1`, the figures for the pIC50 in assay [1] and in assay [2] were 4.55 and 4.38, respectively.
Take `CC(=O)Nc1cc(Nc2ccc(F)c(OC(C)C)c2)c2cc(C(=O)O)[nH]c2c1`: the pIC50 in assay [1] was 5.51; in assay [2], 5.19.
On to `COc1ccc(Nc2ccc(F)c3[nH]c(C(=O)O)cc23)cc1Cl`, for which the pIC50 in assay [1] is less than 4.00.
`CC(=O)Nc1cc(Nc2ccc(F)nc2)c2cc(C(=O)O)[nH]c2c1`: the pIC50 in assay [1] is 4.41; in assay [2], 4.34.
`CC(=O)Nc1cc(Nc2ccc(F)cn2)c2cc(C(=O)O)[nH]c2c1`: the pIC50 is 4.97 in assay [1] and 4.93 in assay [2].
As to `Cc1cc(Nc2ccc(F)c(Cl)c2)c2cc(C(=O)O)[nH]c2c1`, the pIC50 in assay [1] is 4.45; in assay [2], 4.65.
On to `O=C(O)c1cc2c(Nc3ccc(F)c(Cl)c3)cc(Cl)cc2[nH]1`, for which the pIC50 in assay [1] is less than 4.00.
Still for that read-out and setting: then `O=C(Nc1ccc(F)c2[nH]c(C(=O)O)cc12)c1ccc(F)c(Cl)c1`, with less than 4.00.
For `N#Cc1cc(Nc2ccc(F)c(Cl)c2)c2cc(C(=O)O)[nH]c2c1`, the pIC50 in assay [1] and in assay [2] was less than 4.00 each time.
As to `Fc1ccc(Nc2ccc(F)c3[nH]ccc23)cc1Cl`, the pIC50 in assay [1] was less than 4.00.
For `CC(=O)Nc1cc(Nc2ccc(F)c(C)c2)c2cc(C(=O)O)[nH]c2c1`, the figures for the pIC50 in assay [1] and in assay [2] were 5.74 and 5.77, respectively.
For the compound `CC(=O)Nc1cc(Nc2ccc(F)c(OC(F)(F)F)c2)c2cc(C(=O)O)[nH]c2c1`, the pIC50 in assay [1] is 5.86; in assay [2], 5.44.
Turning to `O=C(Cc1ccc(F)c(Cl)c1)Nc1ccc(F)c2[nH]c(C(=O)O)cc12`, the pIC50 in assay [1] was less than 4.00.
With `CCNC1=C/C(=N\c2ccc(F)c(Cl)c2)c2cc(C(=O)O)[nH]c2C1=O`, the pIC50 was 7.74 in assay [1] and 7.60 in assay [2].
`CC(=O)Nc1cc(Nc2ccc(F)c(OCC(F)(F)F)c2)c2cc(C(=O)O)[nH]c2c1`: the values for the pIC50 in assay [1] and in assay [2] were 5.34 and 5.02, respectively.
Consider `COc1ccc(Nc2cc(NC(C)=O)cc3[nH]c(C(=O)O)cc23)cn1`, for which the pIC50 in assay [1] is 5.47; in assay [2] it was 5.44.
Consider `CC(=O)Nc1ccc(Nc2ccc(F)c(Cl)c2)c2cc(C(=O)O)[nH]c12`, for which, in assay [1], the pIC50 was less than 4.00.
In the case of `Cc1ccc(Nc2ccc(F)c(Cl)c2)c2cc(C(=O)O)[nH]c12`, the negative logarithm of the IC50 (pIC50) in assay [1] is less than 4.00.
Take `O=C(O)c1cc2c(Nc3ccc(C(F)(F)F)c(Cl)c3)ccc(F)c2[nH]1`: the pIC50 in assay [1] is less than 4.00.
As to `CC(=O)Nc1cc(Nc2ccc(F)c(Cl)c2)c2cc(C(=O)O)sc2c1`, the pIC50 in assay [1] was less than 4.00.
The same measure, in the same setting: in the case of `O=C(O)c1cc2c(Nc3ccc(F)c4[nH]ccc34)ccc(F)c2[nH]1` it was less than 4.00; in that of `O=C(O)c1cc2c(Nc3ccc(Cl)c(Cl)c3)ccc(F)c2[nH]1`, less than 4.00.
Consider `O=C(O)c1cc2c(Nc3ccc(F)c(OC(F)(F)F)c3)ccc(F)c2[nH]1`, for which the figures for the pIC50 in assay [1] and in assay [2] were 4.79 and 4.78, respectively.
Take `N#Cc1cc2c(Nc3ccc(F)c(Cl)c3)ccc(F)c2[nH]1`: in assay [1], the pIC50 is less than 4.00.
On to `COc1cc(Nc2ccc(F)c3[nH]c(C(=O)O)cc23)cc(C(F)(F)F)c1`, for which the pIC50 in assay [1] is less than 4.00.
With `CCOc1cc(Nc2cc(NC(C)=O)cc3[nH]c(C(=O)O)cc23)ccc1F`, the pIC50 in assay [1] was 5.66; in assay [2], 5.29.
As for `CC(=O)Nc1cc(Nc2ccc(F)c(OCc3ccccc3)c2)c2cc(C(=O)O)[nH]c2c1`, the figures for the pIC50 in assay [1] and in assay [2] were 5.00 and 5.28, respectively.
`O=C(NO)c1cc2c(Nc3ccc(F)c(Cl)c3)ccc(F)c2[nH]1`: in assay [1], the negative-log IC50 (pIC50) is less than 4.00.
As to `CC(=O)Nc1cc(Nc2ccc(C(F)(F)F)cc2)c2cc(C(=O)O)[nH]c2c1`, the pIC50 was 4.26 in assay [1] and 4.63 in assay [2].
As to `O=C(Nc1ccc(F)c(Cl)c1)Nc1ccc(F)c2[nH]c(C(=O)O)cc12`, the pIC50 in assay [1] is less than 4.00.
For the compound `CC(=O)Nc1cc(Nc2cccc3[nH]ncc23)c2cc(C(=O)O)[nH]c2c1`, the pIC50 in assay [1] was 5.12; in assay [2], 5.17.
Turning to `N/C(=N\O)c1cc2c(Nc3ccc(F)c(Cl)c3)ccc(F)c2[nH]1`, in assay [1], the pIC50 was less than 4.00.
On to `O=C(O)c1cc2c(Nc3ccc(F)c(Br)c3)ccc(F)c2[nH]1`, for which the pIC50 in assay [1] is 5.00; in assay [2], 4.98.
`Cc1cc2c(Nc3ccc(F)c(Cl)c3)ccc(F)c2[nH]1`: in assay [1], the pIC50 is less than 4.00.
As for `CC(=O)Nc1cc(Nc2ccc(F)c(-c3ccsc3)c2)c2cc(C(=O)O)[nH]c2c1`, the figures for the pIC50 in assay [1] and in assay [2] were 5.41 and 5.60, respectively.
As to `CC(=O)Nc1cc(Nc2ccc(F)c(Cl)c2)c2cc(C(=O)O)[nH]c2c1`, the pIC50 in assay [1] is 5.08; in assay [2], 5.07.
`O=C(O)c1cc2c(Nc3ccc(F)c(F)c3)ccc(F)c2[nH]1`: the pIC50 in assay [1] was less than 4.00.
As for `O=C(O)c1cc2c(Nc3ccc(F)c(Cl)c3)cccc2[nH]1`, the pIC50 in assay [1] is less than 4.00.
On to `COc1cc(Nc2ccc(F)c3[nH]c(C(=O)O)cc23)cc(OC)c1OC`, for which the values for the pIC50 in assay [1] and in assay [2] were 4.65 and 4.63, respectively.
`O=C(O)c1cc2c(NCc3ccc(F)c(Cl)c3)ccc(F)c2[nH]1`: in assay [1], the pIC50 was less than 4.00.
On to `O=C(O)c1cc2c(Nc3ccc(F)c(Cl)c3)ccc(Cl)c2[nH]1`, for which, in assay [1], the pIC50 is less than 4.00.
Consider `COc1cc(Nc2ccc(F)c3[nH]c(C(=O)O)cc23)ccc1F`, for which the pIC50 in assay [1] is 4.26; in assay [2] it was 4.50.
With `CC(=O)Nc1cc(Nc2ccc(F)c(Oc3ccccc3)c2)c2cc(C(=O)O)[nH]c2c1`, the pIC50 is 5.23 in assay [1] and 5.84 in assay [2].
`CC(=O)Nc1cc(Nc2ccc(F)c(OCC3CC3)c2)c2cc(C(=O)O)[nH]c2c1`: the pIC50 in assay [1] is 5.51; in assay [2], 5.39.
`O=C(O)c1cc2c(Nc3ccc(F)c(Cl)c3)cc([N+](=O)[O-])cc2[nH]1`: the pIC50 in assay [1] and in assay [2] was less than 4.00 throughout.
In the case of `COc1ccc(Nc2cc(NC(C)=O)cc3[nH]c(C(=O)O)cc23)cc1`, the pIC50 was 5.77 in assay [1] and 5.52 in assay [2].
With `CC(=O)Nc1cc(Nc2ccc(OC(F)(F)F)cc2)c2cc(C(=O)O)[nH]c2c1`, the pIC50 in assay [1] is 4.63; in assay [2], 5.24.
For `O=C(O)c1cc2c(Nc3ccc(OC(F)(F)F)c(Cl)c3)ccc(F)c2[nH]1`, in assay [1], the pIC50 was less than 4.00.
Turning to `O=C(O)c1cc2c(Nc3ccc(F)c(Cl)c3)cc(F)cc2[nH]1`, the pIC50 in assay [1] was less than 4.00.
Turning to `O=C(O)c1cc2c(Nc3cccc4[nH]ccc34)ccc(F)c2[nH]1`, the pIC50 in assay [1] was less than 4.00.
With `COc1ccc(C(=O)O)c(Nc2ccc(F)c3[nH]c(C(=O)O)cc23)c1`, the pIC50 in assay [1] was less than 4.00.
`O[C@H](C[C@H]1c2c(F)cccc2-c2cncn21)[C@H]1CC[C@H](O)CC1` [NAVOXIMOD]: the pIC50 in assay [2] is 6.10.
With `COc1cc(Nc2cc(NC(C)=O)cc3[nH]c(C(=O)O)cc23)ccc1F`, the pIC50 in assay [1] is 5.91; in assay [2], 5.60.
For `CC(=O)Nc1cc(Nc2ccc(OC(F)F)cc2)c2cc(C(=O)O)[nH]c2c1`, the results for the pIC50 in assay [1] and in assay [2] were 5.50 and 5.26, respectively.
As to `COc1ccc(Nc2ccc(F)c(Cl)c2)c2cc(C(=O)O)[nH]c12`, the pIC50 is 4.49 in assay [1] and 4.71 in assay [2].
As for `COc1ccc(Nc2cc(NC(C)=O)cc3[nH]c(C(=O)O)cc23)nc1`, the results for the pIC50 in assay [1] and in assay [2] were 5.33 and 5.28, respectively.
Take `CC(=O)Nc1cc(Nc2ccc(F)cc2)c2cc(C(=O)O)[nH]c2c1`: the pIC50 in assay [1] was 5.28; in assay [2], 5.11.
As for `O=C(O)c1cc2c(Sc3ccc(F)c(Cl)c3)ccc(F)c2[nH]1`, in assay [1], the pIC50 was less than 4.00.
`CCNc1cc(Nc2ccc(F)c(Cl)c2)c2cc(C(=O)O)[nH]c2c1`: the pIC50 in assay [1] was 5.76; in assay [2], 5.45.
As to `O=C(O)c1cc2c(Nc3ccc(F)c(Cl)c3)ccc([N+](=O)[O-])c2[nH]1`, the pIC50 in assay [1] is less than 4.00.
Turning to `Cc1cc(Nc2ccc(F)c(Cl)c2)c2cc(C(=O)O)n(C)c2c1`, the pIC50 in assay [1] was less than 4.00.

One may read the pIC50 as the IC50 on a negative log10 scale, so that one unit is a factor of ten.
